Calls of active or inactive are those of the source. The calls are words filed in the database; no cut-off is given here.
Key:
[1] = biological target: T1, Macrophage migration inhibitory factor (Homo sapiens) (UniProt P14174); assay: Inhibition of recombinant His-tagged MIF tautomerase activity (unknown origin) at 25 uM using 4-HPP as substrate relative to control
T1 sequence (whole entry): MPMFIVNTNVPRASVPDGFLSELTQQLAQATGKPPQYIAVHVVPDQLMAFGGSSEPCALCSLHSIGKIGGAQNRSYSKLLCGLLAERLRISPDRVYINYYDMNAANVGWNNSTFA
Outline: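 Single-point screen at final inhibitor 25 µM in 5% DMSO (from 10 mM DMSO stocks diluted in 0.4 M boric acid pH 6.2). MIF final 340 nM; reaction started with 4-HPP (final 0.5 mM; pre-equilibrated overnight in 50 mM ammonium acetate pH 6.0). Absorbance at 306 nm followed over time. Vehicle control 5% DMSO; no-MIF negative control. Mean of at least 2 independent experiments.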

[2] = biological target: T2, Macrophage migration inhibitory factor (Homo sapiens, UniProt P14174); assay: Inhibition of recombinant His-tagged MIF tautomerase activity (unknown origin) using 4-HPP as substrate
T2 sequence (P14174 whole entry): T1 sequence (whole entry)

[3] = biological target: T2, Macrophage migration inhibitory factor; assay: (§1) Inhibition of recombinant His-tagged MIF tautomerase activity (unknown origin) using 4-HPP as substrate pretreated for 2 mins followed by substrate addition
Outline: (§2)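 Time-dependence test: inhibitor (125–0 µM, 1.6-fold series in 5% DMSO) preincubated with MIF (340 nM) for 2 or 40 min before 4-HPP was added (final 0.5 mM). IC50 curves were built from the 306 nm absorbance increase in boric acid pH 6.2, and the two preincubation times were compared.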

[4] = biological target: T2, Macrophage migration inhibitory factor; assay: (§3) Inhibition of recombinant His-tagged MIF tautomerase activity (unknown origin) using 4-HPP as substrate pretreated for 40 mins followed by substrate addition; outline: as §2
[5] = biological target: T1, Macrophage migration inhibitory factor (Homo sapiens); assay: Time-dependent inhibition of recombinant His-tagged MIF tautomerase activity (unknown origin) using 4-HPP as substrate; outline: as §2
[6] = biological target: T1, Macrophage migration inhibitory factor (Homo sapiens); assay: Reversible inhibition of recombinant His-tagged MIF tautomerase activity (unknown origin) assessed as recovery of enzyme activity at 125 uM using 4-HPP as substrate by substrate dilution method
Outline: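 Jump-dilution: MIF (34 µM) was mixed with inhibitor (125 µM, 5% DMSO), then diluted 100-fold into 4-HPP (0.5 mM) in boric acid. Absorbance at 306 nm was plotted against time to follow activity recovery. The control was treated the same way with 5% DMSO and no inhibitor.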

[7] = biological target: T1, Macrophage migration inhibitory factor (Homo sapiens); assay: as §1; outline: as §2
[8] = biological target: T1, Macrophage migration inhibitory factor (Homo sapiens); assay: as §3; outline: as §2

Q: With COc1ccc2c(c1)OC(N)=C1C(=O)N(CCO)C(=O)CC12 (stereo not given) as the molecule, how does the inhibition [1] read?
A: 0%

Q: Which inhibition [1] does the source give for C#CCN1C(=O)CC2C(=C(N)Oc3cc(OC)ccc32)C1=O (stereo not given) here?
A: 0%

Q: How did the inhibition [1] turn out when COc1ccc2c(c1)OC(N)=C1C(=O)N(Cc3ccncc3)C(=O)CC12 (stereo not given) was run?
A: 0%

Q: COc1ccc2c(c1)OC(N)=C1C(=O)N(CCc3cccs3)C(=O)CC12 (stereo not given) was tested. Which inhibition [1] did it give?
A: 15%

Q: Which inhibition [1] does the source give for COCCN1C(=O)CC2C(=C(N)Oc3cc(C)ccc32)C1=O (stereo not given) here?
A: 0%

Q: For Cc1ccc2c(c1)C1CC(=O)N(Cc3cccnc3)C(=O)C1=C(N)O2 (stereo not given), which inhibition [1] is on record?
A: 0%

Q: With Cc1ccc2c(c1)OC(N)=C1C(=O)N(Cc3ccc(N)cc3)C(=O)CC12 (stereo not given) as the molecule, how does the inhibition [1] read?
A: 0%

Q: Which inhibition [1] does the source give for Cc1ccc2c(c1)OC(N)=C1C(=O)N(CCc3ccc(Cl)cc3)C(=O)CC12 (stereo not given) here?
A: 5%

Q: With NC1=C2C(=O)N(Cc3ccc(N)cc3)C(=O)CC2c2ccc(OCc3ccc(Cl)cc3)cc2O1 (stereo not given) as the molecule, how does the inhibition [1] read?
A: 45%

Q: How did the inhibition [1] turn out when COc1ccc2c(c1)OC(N)=C1C(=O)N(Cc3cccnc3)C(=O)CC12 (stereo not given) was run?
A: 0%

Q: With CCOc1ccc2c(c1)OC(N)=C1C(=O)N(CCc3c[nH]c4ccccc34)C(=O)CC12 (stereo not given) as the molecule, how does the inhibition [1] read?
A: 10%

Q: With CCCCCCCCCCCCN1C(=O)CC2C(=C(N)Oc3cc(OCc4ccc(Cl)cc4)ccc32)C1=O (stereo not given) as the molecule, how does the inhibition [1] read?
A: 80%

Q: What about the IC50 [2] of the same molecule?
A: 7.1 µM

Q: Which inhibition [1] does the source give for COCCCN1C(=O)CC2C(=C(N)Oc3cc(OC)ccc32)C1=O (stereo not given) here?
A: 0%

Q: For CCOc1ccc2c(c1)OC(N)=C1C(=O)N(Cc3cccc4ccccc34)C(=O)CC12 (stereo not given), which inhibition [1] is on record?
A: 50%

Q: How did the inhibition [1] turn out when CCOc1ccc2c(c1)OC(N)=C1C(=O)N(Cc3cccnc3)C(=O)CC12 (stereo not given) was run?
A: 10%

Q: Cc1ccc2c(c1)C1CC(=O)N(CCO)C(=O)C1=C(N)O2 (stereo not given) was tested. Which inhibition [1] did it give?
A: 0%

Q: Which inhibition [1] does the source give for COc1ccc2c(c1)OC(N)=C1C(=O)N(CCCN(C)C)C(=O)CC12 (stereo not given) here?
A: 0%

Q: Which inhibition [1] does the source give for Cc1ccc2c(c1)OC(N)=C1C(=O)N(Cc3ccncc3)C(=O)CC12 (stereo not given) here?
A: 0%

Q: Cc1ccc2c(c1)OC(N)=C1C(=O)N(Cc3cccc4ccccc34)C(=O)CC12 (stereo not given) was tested. Which inhibition [1] did it give?
A: 35%

Q: With COc1ccc2c(c1)OC(N)=C1C(=O)N(CCCN3CCOCC3)C(=O)CC12 (stereo not given) as the molecule, how does the inhibition [1] read?
A: 0%

Q: Which inhibition [1] does the source give for CCOc1ccc2c(c1)OC(N)=C1C(=O)N(CCCN3CCOCC3)C(=O)CC12 (stereo not given) here?
A: 0%

Q: CCOc1ccc2c(c1)OC(N)=C1C(=O)N(CCc3ccc(Cl)cc3Cl)C(=O)CC12 (stereo not given) was tested. Which inhibition [1] did it give?
A: 30%

Q: How did the inhibition [1] turn out when Cc1ccc2c(c1)C1CC(=O)N(CCN3CCOCC3)C(=O)C1=C(N)O2 (stereo not given) was run?
A: 0%

Q: For CCOCCN1C(=O)CC2C(=C(N)Oc3cc(OCC)ccc32)C1=O (stereo not given), which inhibition [1] is on record?
A: 0%

Q: Which inhibition [1] does the source give for CCN(CC)CCCN1C(=O)CC2C(=C(N)Oc3ccc(C)cc32)C1=O (stereo not given) here?
A: 0%

Q: Cc1ccc2c(c1)C1CC(=O)N(CC(C)C)C(=O)C1=C(N)O2 (stereo not given) was tested. Which inhibition [1] did it give?
A: 0%

Q: Which inhibition [1] does the source give for CCCCCCCCCCCCN1C(=O)CC2C(=C(N)Oc3ccccc32)C1=O (stereo not given) here?
A: 60%

Q: What about the IC50 [2] of the same molecule?
A: 18 µM

Q: And the IC50 [3]?
A: 13.5 µM

Q: And the IC50 [4]?
A: 13.8 µM

Q: What about the TDI [5] of the same molecule?
A: inactive

Q: What about the inhibition [6] of the same molecule?
A: Active

Q: With CCCCCCCCCCCCN1C(=O)CC2C(=C(N)Oc3ccc(C)cc32)C1=O (stereo not given) as the molecule, how does the inhibition [1] read?
A: 50%

Q: Which results are given for NC1=C2C(=O)N(CCc3c[nH]c4ccccc34)C(=O)CC2c2ccc(OCc3ccc(Cl)cc3)cc2O1 (stereo not given)?
A: inhibition [1]: 70%; IC50 [2]: 8 µM

Q: With Cc1ccc2c(c1)OC(N)=C1C(=O)N(CCc3ccc(Cl)cc3Cl)C(=O)CC12 (stereo not given) as the molecule, how does the inhibition [1] read?
A: 20%

Q: Which inhibition [1] does the source give for Cc1ccc2c(c1)C1CC(=O)N(CCc3c[nH]c4ccccc34)C(=O)C1=C(N)O2 (stereo not given) here?
A: 25%

Q: What does the source list for Cc1ccc2c(c1)OC(N)=C1C(=O)N(CCc3c[nH]c4ccccc34)C(=O)CC12 (stereo not given)?
A: inhibition [1]: 55%; IC50 [2]: 6.2 µM; inhibition [7]: Active; inhibition [8]: Active; TDI [5]: inactive

Q: COc1ccc2c(c1)OC(N)=C1C(=O)N(Cc3cccc4ccccc34)C(=O)CC12 (stereo not given) was tested. Which inhibition [1] did it give?
A: 25%

Q: Which inhibition [1] does the source give for COc1ccc2c(c1)OC(N)=C1C(=O)N(Cc3ccco3)C(=O)CC12 (stereo not given) here?
A: 0%

Q: How did the inhibition [1] turn out when COc1ccc2c(c1)OC(N)=C1C(=O)N(CC(C)C)C(=O)CC12 (stereo not given) was run?
A: 15%

Q: For Cc1ccc2c(c1)C1CC(=O)N(Cc3ccncc3)C(=O)C1=C(N)O2 (stereo not given), which inhibition [1] is on record?
A: 0%

Q: How did the inhibition [1] turn out when CCOc1ccc2c(c1)OC(N)=C1C(=O)N(CC(C)C)C(=O)CC12 (stereo not given) was run?
A: 10%

Q: For CCOCCN1C(=O)CC2C(=C(N)Oc3cc(OCc4ccc(Cl)cc4)ccc32)C1=O (stereo not given), which inhibition [1] is on record?
A: 10%

Q: How did the inhibition [1] turn out when NC1=C2C(=O)N(CCc3ccc(Cl)cc3)C(=O)CC2c2ccccc2O1 (stereo not given) was run?
A: 15%

Q: Which inhibition [1] does the source give for Cc1ccc2c(c1)C1CC(=O)N(CCc3ccc(Cl)cc3Cl)C(=O)C1=C(N)O2 (stereo not given) here?
A: 20%

Q: Which inhibition [1] does the source give for NC1=C2C(=O)N(CCc3c[nH]c4ccccc34)C(=O)CC2c2ccccc2O1 (stereo not given) here?
A: 15%

Q: With Cc1ccc2c(c1)C1CC(=O)N(Cc3ccc(N)cc3)C(=O)C1=C(N)O2 (stereo not given) as the molecule, how does the inhibition [1] read?
A: 10%

Q: With NC1=C2C(=O)N(CCc3ccc(Cl)cc3)C(=O)CC2c2ccc(OCc3ccc(Cl)cc3)cc2O1 (stereo not given) as the molecule, how does the inhibition [1] read?
A: 80%

Q: And the IC50 [2]?
A: 13 µM

Q: What does the source list for CCCCCCCCCCCCN1C(=O)CC2C(=C(N)Oc3cc(OCC)ccc32)C1=O (stereo not given)?
A: inhibition [1]: 60%; IC50 [2]: 21 µM

Q: For Cc1ccc2c(c1)C1CC(=O)N(CCc3cccs3)C(=O)C1=C(N)O2 (stereo not given), which inhibition [1] is on record?
A: 10%

Q: Which inhibition [1] does the source give for Cc1ccc2c(c1)C1CC(=O)N(Cc3ccco3)C(=O)C1=C(N)O2 (stereo not given) here?
A: 15%

Q: For CC(C)CN1C(=O)CC2C(=C(N)Oc3cc(OCc4ccc(Cl)cc4)ccc32)C1=O (stereo not given), which inhibition [1] is on record?
A: 40%

Q: NC1=C2C(=O)N(Cc3ccco3)C(=O)CC2c2ccccc2O1 (stereo not given) was tested. Which inhibition [1] did it give?
A: 0%

Q: With Cc1ccc2c(c1)OC(N)=C1C(=O)N(CCCN(C)C)C(=O)CC12 (stereo not given) as the molecule, how does the inhibition [1] read?
A: 0%

Q: C#CCN1C(=O)CC2C(=C(N)Oc3cc(C)ccc32)C1=O (stereo not given) was tested. Which inhibition [1] did it give?
A: 0%

Q: For COc1ccc2c(c1)OC(N)=C1C(=O)N(Cc3ccc(N)cc3)C(=O)CC12 (stereo not given), which inhibition [1] is on record?
A: 0%

Q: NC1=C2C(=O)N(Cc3ccncc3)C(=O)CC2c2ccc(OCc3ccc(Cl)cc3)cc2O1 (stereo not given) was tested. Which inhibition [1] did it give?
A: 15%

Q: Which inhibition [1] does the source give for C=CCN1C(=O)CC2C(=C(N)Oc3cc(OCc4ccc(Cl)cc4)ccc32)C1=O (stereo not given) here?
A: 10%

Q: How did the inhibition [1] turn out when CCOc1ccc2c(c1)OC(N)=C1C(=O)N(Cc3ccc(N)cc3)C(=O)CC12 (stereo not given) was run?
A: 0%

Q: NC1=C2C(=O)N(Cc3ccc(N)cc3)C(=O)CC2c2ccccc2O1 (stereo not given) was tested. Which inhibition [1] did it give?
A: 0%

Q: Which inhibition [1] does the source give for NC1=C2C(=O)N(CCO)C(=O)CC2c2ccccc2O1 (stereo not given) here?
A: 0%

Q: With CCOc1ccc2c(c1)OC(N)=C1C(=O)N(Cc3ccncc3)C(=O)CC12 (stereo not given) as the molecule, how does the inhibition [1] read?
A: 0%
